# Active and inactive are the calls of the source. No cut-off for these calls is given here.
# Columns and labels:
# Staphylococcus aureus [1] = assay: Antibacterial activity against methicillin-resistant Staphylococcus aureus 33921 assessed as viable count at 4 times of MIC after 48 hrs using 10^6 CFU/ml inoculum; format: functional, organism-based
# Staphylococcus aureus [2] = assay: AUBKC (0 to 48 hrs) in methicillin-resistant Staphylococcus aureus 33829 infected in in vitro pharmacokinetic model at 750 mg, iv every 8 hrs using 10^6 CFU/ml inoculum; format: functional
# Summary of the method: (§1)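 Single-compartment dilutional in vitro PK model at 37°C in 10% Mueller-Hinton broth, stirred, flow 132 ml/h. […] Inoculum 10^6 CFU/ml added 45 min before dosing, or 10^8 CFU/ml run overnight. Viable counts with β-lactamase neutralisation. AUBKC by log-linear trapezoidal rule, at least triplicate.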
# Staphylococcus aureus [3] = assay: Antibacterial activity against methicillin-resistant Staphylococcus aureus; format: functional
# Staphylococcus aureus [4] = assay: AUBKC (0 to 24 hrs) in methicillin-resistant Staphylococcus aureus 33922 infected in in vitro pharmacokinetic model at 1500 mg, iv every 8 hrs using 10^8 CFU/ml inoculum; format: functional; summary of the method: as §1
# Staphylococcus aureus [5] = assay: AUBKC (0 to 24 hrs) in methicillin-resistant Staphylococcus aureus 33922 infected in in vitro pharmacokinetic model at 750 mg, iv every 8 hrs using 10^6 CFU/ml inoculum; format: functional; summary of the method: as §1
# Staphylococcus aureus [6] = assay: Antibacterial activity against methicillin-resistant Staphylococcus aureus 33827 in in vitro pharmacokinetic model assessed as viable count at 6 times of MIC; format: functional
# Summary of the method: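 Population analysis before drug exposure (time 0). Model samples were plated on nutrient agar without drug and with tomopenem at 2×, 4× and 6× MIC (10% MHB MIC), and growth was recorded as log CFU/ml. Detection limit 2 log10.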
# Staphylococcus aureus [7] = assay: Antibacterial activity against methicillin-resistant Staphylococcus aureus 33922 by 10% MH broth method; format: functional
# Staphylococcus aureus [8] = assay: T>MIC for 1-log drop in count in methicillin-resistant Staphylococcus aureus 33827 in in vitro pharmacokinetic model after 24 hrs using 10^6 CFU/ml inoculum; format: functional
# Staphylococcus aureus [9] = assay: T>MIC for 2-log drop in count in methicillin-resistant Staphylococcus aureus 33827 in in vitro pharmacokinetic model after 24 hrs using 10^8 CFU/ml inoculum; format: functional
# Staphylococcus aureus [10] = assay: Antibacterial activity against methicillin-resistant Staphylococcus aureus 33820 infected in in vitro pharmacokinetic model assessed as reduction in viable count at 750 mg, iv every 8 hrs measured after 36 hrs using 10^6 CFU/ml inoculum; format: functional
# Summary of the method: (§2)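 Single-compartment dilutional in vitro PK model, 37°C, stirred, in 10% Mueller-Hinton broth. […] Inoculum 10^6 CFU/ml from a 24-h plate culture was added 45 min before dosing. Viable counts by spiral plating on nutrient agar with β-lactamase neutralization. Log change was taken from time 0; detection limit 10^2 CFU/ml; at least triplicate.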
# Staphylococcus aureus [11] = assay: Antibacterial activity against methicillin-resistant Staphylococcus aureus 33815 in in vitro pharmacokinetic model assessed as viable count at 6 times of MIC; format: functional
# Summary of the method: (§3)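 Preexposure population analysis profile: model sample at time zero plated on nutrient agar with tomopenem at multiples of the MIC. Growth counted as log CFU/ml, detection limit 2 log10.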
# Staphylococcus aureus [12] = assay: Antibacterial activity against methicillin-resistant Staphylococcus aureus 33815 infected in in vitro pharmacokinetic model assessed as reduction in viable count at 750 mg, iv every 8 hrs measured after 12 hrs using 10^6 CFU/ml inoculum; format: functional; summary of the method: as §2
# Staphylococcus aureus [13] = assay: Antibacterial activity against methicillin-resistant Staphylococcus aureus 33829 infected in in vitro pharmacokinetic model assessed as time required to 99% killing at 1500 mg, iv every 8 hrs using 10^6 CFU/ml inoculum; format: functional
# Summary of the method: (§4)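 Single-compartment dilutional in vitro PK model, 10% Mueller-Hinton broth, 37°C, stirred, dilution 132 ml/h. […] Inoculum 10^6 CFU/ml (added 45 min pre-dose) or 10^8 CFU/ml (run overnight). Viable counts by spiral plating, beta-lactamase neutralization, detection limit 10^2 CFU/ml. At least triplicate.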
# Staphylococcus aureus [14] = assay: Antibacterial activity against methicillin-resistant Staphylococcus aureus 33922 infected in in vitro pharmacokinetic model assessed as reduction in viable count at 1500 mg, iv every 8 hrs measured after 24 hrs using 10^8 CFU/ml inoculum; format: functional
# Staphylococcus aureus [15] = assay: T>MIC for 3-log drop in count in methicillin-resistant Staphylococcus aureus 33815 in in vitro pharmacokinetic model after 24 hrs using 10^8 CFU/ml inoculum; format: functional
# Staphylococcus aureus [16] = assay: T>MIC for 1-log drop in count in methicillin-resistant Staphylococcus aureus 33827 in in vitro pharmacokinetic model after 24 hrs using 10^8 CFU/ml inoculum; format: functional
# Staphylococcus aureus [17] = assay: Antibacterial activity against methicillin-resistant Staphylococcus aureus 33921 in in vitro pharmacokinetic model assessed as viable count at 6 times of MIC; format: functional
# Summary of the method: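 Preexposure population analysis: time-zero model samples plated on nutrient agar without drug and with drug at multiples of the 10% broth MIC. Growth reported as log CFU/ml, detection limit 2 log10.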
# Staphylococcus aureus [18] = assay: Antibacterial activity against methicillin-resistant Staphylococcus aureus 33815 infected in in vitro pharmacokinetic model assessed as reduction in viable count at 1500 mg, iv every 8 hrs measured after 36 hrs using 10^8 CFU/ml inoculum; format: functional
# Summary of the method: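 PK model at 37°C in 10% MHB. […] A 0.5 McFarland suspension (1 ml) was added and the model run overnight to reach 10^8 CFU/ml before dosing. Counts were spiral-plated on nutrient agar with β-lactamase. Change in log CFU/ml was measured from time 0; at least triplicate.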
# Staphylococcus aureus [19] = assay: T>MIC for 1-log drop in count in methicillin-resistant Staphylococcus aureus 33820 in in vitro pharmacokinetic model after 24 hrs using 10^6 CFU/ml inoculum; format: functional
# Staphylococcus aureus [20] = assay: Antibacterial activity against methicillin-sensitive Staphylococcus aureus 5956 assessed as viable count at 4 times of MIC after 48 hrs using 10^6 CFU/ml inoculum; format: functional, organism-based
# Staphylococcus aureus [21] = assay: T>MIC for static effect in methicillin-resistant Staphylococcus aureus 33815 in in vitro pharmacokinetic model after 24 hrs using 10^6 CFU/ml inoculum; format: functional
# Staphylococcus aureus [22] = assay: Antibacterial activity against methicillin-sensitive Staphylococcus aureus 5956 infected in in vitro pharmacokinetic model assessed as time required to 99% killing at 750 mg, iv every 8 hrs using 10^6 CFU/ml inoculum; format: functional
# Staphylococcus aureus [23] = assay: Antibacterial activity against methicillin-resistant Staphylococcus aureus 33815 in in vitro pharmacokinetic model assessed as viable count at 4 times of MIC; format: functional; summary of the method: as §3
# Staphylococcus aureus [24] = assay: Antibacterial activity against methicillin-sensitive Staphylococcus aureus 5956 assessed as viable count at 2 times of MIC after 24 hrs using 10^6 CFU/ml inoculum; format: functional, organism-based
# Staphylococcus aureus [25] = assay: T>MIC for 2-log drop in count in methicillin-sensitive Staphylococcus aureus 5956 in in vitro pharmacokinetic model after 24 hrs using 10^6 CFU/ml inoculum; format: functional
# Staphylococcus aureus [26] = assay: Antibacterial activity against methicillin-resistant Staphylococcus aureus 33827 infected in in vitro pharmacokinetic model assessed as reduction in viable count at 1500 mg, iv every 8 hrs measured after 36 hrs using 10^8 CFU/ml inoculum; format: functional; summary of the method: as §4
smiles,measurement,setting,value
C[C@@H](O)[C@H]1C(=O)N2C(C(=O)O)=C(S[C@H]3C[C@@H](C(=O)N4CC[C@H](NC(=O)CNC(=N)N)C4)N(C)C3)[C@H](C)[C@H]12 [TOMOPENEM],Activity,Staphylococcus aureus [1],Active
same,AUBC,Staphylococcus aureus [2],25 log10CFU/ml.hr
same,MIC50,Staphylococcus aureus [3],2 µg/mL
same,MIC90,Staphylococcus aureus [3],4 µg/mL
same,AUBC,Staphylococcus aureus [4],100.1 log10CFU/ml.hr
same,AUBC,Staphylococcus aureus [5],20.2 log10CFU/ml.hr
same,log10CFU/ml,Staphylococcus aureus [6],<2
same,MIC,Staphylococcus aureus [7],0.25 µg/mL
same,fT>MIC,Staphylococcus aureus [8],24.4%
same,fT>MIC,Staphylococcus aureus [9],39.6%
same,log10CFU/ml,Staphylococcus aureus [10],4.2
same,log10CFU/ml,Staphylococcus aureus [11],<2
same,log10CFU/ml,Staphylococcus aureus [12],4.2
same,Time,Staphylococcus aureus [13],7 h
same,log10CFU/ml,Staphylococcus aureus [14],5
same,fT>MIC,Staphylococcus aureus [15],3.3%
same,fT>MIC,Staphylococcus aureus [16],19.5%
same,log10CFU/ml,Staphylococcus aureus [17],< 2
same,log10CFU/ml,Staphylococcus aureus [18],3.9
same,fT>MIC,Staphylococcus aureus [19],9.9%
same,Activity,Staphylococcus aureus [20],inactive
same,fT>MIC,Staphylococcus aureus [21],5.3%
same,Time,Staphylococcus aureus [22],4 h
same,log10CFU/ml,Staphylococcus aureus [23],<2
same,Activity,Staphylococcus aureus [24],inactive
same,fT>MIC,Staphylococcus aureus [25],8.7%
same,log10CFU/ml,Staphylococcus aureus [26],6

# — ChEMBL document CHEMBL1255300, “Pharmacodynamics of the antibacterial effect and emergence of resistance to tomopenem, formerly RO4908463/CS-023, in an in vitro pharmacokinetic model of Staphylococcus aureus infection” (Antimicrob Agents Chemother, 2008)
